Results as given in publication PMC11740227 (FASEB journal : official publication of the Federation of …, 2023).

Legend:
Molt4E6 cells [1] = assay: Cell death by trypan blue exclusion in Molt4E6 cells; format: cell-based, human; details: for cell death: Molt4E6 cells, 24 h of treatment
Molt4E6 cells [2] = assay: Caspase activation by Western blot in Molt4E6 cells; format: cell-based, human; details: 6 h of treatment
Trp53KO thymic lymphoma [3] = assay: Cleaved caspase 3 immunohistochemistry of tumor tissue; format: in vivo, mouse; details: Trp53KO mice, day 10 after treatment initiation, compared to vehicle
Procedure, shortened: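 Male Trp53KO mice with ultrasound-detected thymic lymphoma (100–150 mm3) received vehicle or test compound, 10 mg/kg IP twice daily (suspension in 1% HPMC/PBS), and tumors were taken at day 10. Sections were stained overnight at 4°C with anti-cleaved caspase-3 (1:200), then biotinylated anti-rabbit, DAB/H2O2 and hematoxylin counterstain. Positive cells counted in ten 20× fields per sample, expressed per mm2; three mice per condition.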

S1P levels in blood = assay: Blood sphingolipid analysis by LC MS/MS after PF543 administration; format: in vivo, mouse; details: 10 mg/kg of body weight, 2 h after IP injection, vs vehicle
WT mice [4] = details: mouse, in vivo, ip, 10 mg/kg
Trp53KO thymic lymphoma [5] = assay: Thymic lymphoma growth in Trp53KO mice by ultrasound imaging; format: in vivo, mouse; details: 10 mg/kg BID IP for 10 days, compared to vehicle
[6] = system: lymphocytes isolated from WT thymus; assay: Viability of WT lymphocytes; format: cell-based, mouse
[7] = Pharmacokinetics of PF543 in wildtype mice, IP dosing; format: in vivo, mouse; details: after IP administration in mice
[8] = format: in vitro ADME; details: mouse
[9] = system: mouse Trp53KO thymic lymphoma cells; assay: Sphingolipid levels in cultured cells by LC MS/MS; format: cell-based; details: PF543 0.5 μM
[10] = system: mouse Trp53KO thymic lymphoma cells; assay: Proliferation, viability and cell death of cultured thymic lymphoma cells; format: cell-based
WT mice [11] = assay: Tolerability of IP dosing in the PK study; format: in vivo; details: 100 mg/kg IP
Jurkat cells = assay: Cell death by trypan blue exclusion in Jurkat cells with Bak knockdown; format: cell-based, human; details: Jurkat sgRNA BakA and BakB vs control cells, 24 h of treatment

## CCCC[C@@H](C)[C@@H](OC(=O)C[C@@H](CC(=O)O)C(=O)O)[C@H](C[C@@H](C)C[C@H](O)CCCC[C@@H](O)C[C@H](O)[C@H](C)N)OC(=O)C[C@@H](CC(=O)O)C(=O)O [FB1]
Molt4E6 cells [1]; FB1 25 μM pre-treatment 1 h, then 3 μM D-erythro-Sph, 24 h
  protection from Sph-induced cell death: did not protect

## CCCCCCCCCCCCC/C=C/[C@H](O)[C@H](N)CO [L-erythro-Sph]
Molt4E6 cells [2]
  caspase activation: did not induce cell death or caspase activation
Molt4E6 cells [1]
  cell death: did not induce cell death

## Cc1cc(CS(=O)(=O)c2ccccc2)cc(OCc2ccc(CN3CCC[C@@H]3CO)cc2)c1 [PF543]
Trp53KO thymic lymphoma [3]
  number of cleaved caspase 3 positive cells in tumor samples: significantly higher
S1P levels in blood
  S1P levels in blood: decreased
WT mice [4]
  liver function (liver enzymes in blood): did not significantly impact
  number of total white cells and lymphocytes in blood: no decrease
Trp53KO thymic lymphoma [5]
  tumor growth (tumor size by ultrasound): significant inhibition
[6]
  cell viability over time: did not affect cell viability
[7]
  half-life (T1/2): ~ 4 h
[8]
  plasma protein binding: 94 % bound
[9]
  Sph levels in cells: significantly increased
  total Cer levels in cells: significantly increased
[10]; PF543 0.5 μM, low-serum medium, counted every day for 4 days, CCK-8 at day 2
  proliferation over time: significantly decreased
[10]; Trp53KO thymic lymphoma cells treated with PF543
  cell death: resulted in cell death
[10]; mouse Trp53KO lymphoma cells
  survival of cells in culture: reduced survival
WT mice [11]
  tolerability of IP dosing: not tolerated

## CCCCCCCCCCCCC/C=C/[C@@H](O)[C@@H](N)CO [Sph, sphingosine]
Molt4E6 cells [2]
  caspase activation: activation of caspases
Molt4E6 cells [1]
  cell death: caused cell death
Jurkat cells
  Sph-induced cell death after knockdown of Bak: significantly protected

## ZVAD
Molt4E6 cells [1]; ZVAD 40 μM pre-treatment 1 h, then 3 μM D-erythro-Sph, 24 h
  inhibition of Sph-induced cell death: significantly inhibited
[10]; pan-caspase inhibitor with PF543, Trp53KO thymic lymphoma cells
  protection from PF543-induced cell death: partially protected
